# “And” between values parts separate entries of the source, which are not always exact repeats. Equal entries are not always repeated.
# Experiments:
# human ΔF508-CFTR = human ΔF508-CFTR (Homo sapiens, UniProt P13569, DEL508-508); assay: ΔF508-CFTR corrector activity assay; format: cell-based; conditions: concentration-dependent increase in I− influx in FRT ΔF508-CFTR cells
# [1] = format: physicochemical
# Method in brief: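 Reverse-phase HPLC retention time gave log k (capacity factor). A calibration line of log k against known logP was built from reference compounds and used to convert each test compound's log k to logP.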
Structure (SMILES),ΔF508-CFTR corrector activity (in words) (human ΔF508-CFTR),chromatographic logP [1],logP difference versus bithiazole 1 (lower) ([1]; 14h compared with bithiazole CF corrector 1)
"COc1ccc(NC(=O)c2cc(-c3sc(NC(=O)C(C)(C)C)nc3C)n(-c3ccc(Br)cc3)n2)cc1 [11d, 1-(4-Bromophenyl)-N-(4-methoxyphenyl)-5-(4-methyl-2-pivalamidothiazol-5-yl)-1H-pyrazole-3-carboxamide]",relatively low activity,–,–
"COc1ccc(Cl)cc1Cn1nc(-c2sc(NC(=O)C(C)(C)C)nc2C)cc1C(=O)NCCO [14j, 1-(5-chloro-2-methoxybenzyl)-N-(2-hydroxyethyl)-3-(4-methyl-2-pivalamidothiazol-5-yl)-1H-pyrazole-5-carboxamide]",retains corrector activity,3.5,–
"COc1ccc(Cl)cc1Cn1nc(-c2sc(NC(=O)C(C)(C)C)nc2C)cc1C(=O)N1CCOCC1 [14h, N-(5-(1-(5-chloro-2-methoxybenzyl)-5-(morpholine-4-carbonyl)-1H-pyrazol-3-yl)-4-methylthiazol-2-yl)pivalamide]",–,4.1,1.2 log units and ~ 1.2 log units
"COc1ccc(Cl)cc1Nc1nc(-c2sc(NC(=O)C(C)(C)C)nc2C)cs1 [compound 1, reference compound]",–,> 5,–

# Reference: publication PMC3109609 (Journal of medicinal chemistry, 2010)
